Results from BindingDB's records for doi:10.1021/jm9811256 (Academy of Sciences of The Czech Republic, 1999).
pEC50: −log10 of the molar value.

Experiments:
[1] = Inhibitory activity against varicella zoster virus thymidine kinase (VZV TK+) YS strain
[2] = Inhibition of herpes simplex virus type 1 thymidine kinase (HSV-1 TK-) B2006 strain
[3] = Inhibitory activity against herpes simplex virus type 1 (HSV-1) thymidine kinase (TK) VMW 1837 strain
[4] = Inhibitory activity against varicella zoster virus thymidine kinase (VZV TK-) 07/1 strain
[5] = Inhibitory activity against varicella zoster virus thymidine kinase (VZV TK+) OKA strain
[6] = Inhibition of varicella zoster virus thymidine kinase (VZV TK+) YS/R strain
Thymidine kinase [7] = molecular target: T1, Thymidine kinase (Human herpesvirus 3, UniProt Q6QCL9); test: Inhibitory activity against varicella zoster virus thymidine kinase (VZV TK+) YS strain
T1 sequence (Q6QCL9 whole entry): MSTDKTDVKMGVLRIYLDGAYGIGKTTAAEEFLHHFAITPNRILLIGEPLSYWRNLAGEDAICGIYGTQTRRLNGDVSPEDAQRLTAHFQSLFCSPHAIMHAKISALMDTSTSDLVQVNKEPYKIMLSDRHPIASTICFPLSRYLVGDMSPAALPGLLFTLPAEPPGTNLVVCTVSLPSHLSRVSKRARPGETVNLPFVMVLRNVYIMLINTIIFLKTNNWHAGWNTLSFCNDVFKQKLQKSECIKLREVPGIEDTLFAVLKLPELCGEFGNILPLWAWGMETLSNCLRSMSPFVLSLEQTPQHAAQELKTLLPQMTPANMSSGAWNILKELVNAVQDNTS
Procedure, shortened: (§1)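 HEL cell cultures were grown to confluence and infected with 100 CCID50 of VZV. After a 1 h adsorption period, unbound virus was removed and compound was added at serial concentrations (400, 200, 100, ... μg/mL). Cytopathic effect was read when untreated virus controls reached full cytopathicity.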

Thymidine kinase [8] = molecular target: T1, Thymidine kinase; test: Inhibitory activity against varicella zoster virus thymidine kinase (VZV TK+) OKA strain
Procedure, shortened: as §1

SMILES | pEC50 [1] | pEC50 [2] | pEC50 [3] | pEC50 [4] | pEC50 [5] | pEC50 [6] | pEC50 (Thymidine kinase [7]) | pEC50 (Thymidine kinase [8])
CC(C)OP(=O)(COCCn1cnc2c(N)nc(N)nc21)OC(C)C | 4.02 | 3.19 | 3.67 | < 3.87 | < 3.87 |  |  | 
Nc1cccc2c1ncn2CCOCP(=O)(O)O | < 3.74 | < 2.83 | < 2.83 | < 3.74 | < 3.74 |  |  | 
CC(C)OP(=O)(O)COCCn1cnc2c(N)ncnc21 | < 3.80 | < 2.90 | 3.02 | < 3.80 | < 3.80 |  |  | 
Nc1cc2ncn(CCOCP(=O)(O)O)c2c(O)n1 |  | < 3.16 | < 3.16 |  |  |  |  | 
Nc1ncc2ncn(CCOCP(=O)(O)O)c2n1 | 3.99 |  | 3.59 | 4.01 | 3.66 |  |  | 
Nc1nc(=O)n(CCOCP(=O)(O)O)cc1Br | 4.82 | 3.04 | 4.22 | 5.04 | 4.74 |  |  | 
Nc1nc(O)nc2c1ncn2CCOCP(=O)(O)O | < 3.76 | < 2.86 | < 2.86 | < 3.76 | < 3.76 |  |  | 
CC(C)OP(=O)(COCCn1cnc2nc(N)nc(O)c21)OC(C)C | < 3.88 | < 3.27 | < 3.27 |  | < 3.88 |  |  | 
NC1=NC2N=CC=NC2C(=O)N1CCOCP(=O)(O)O (centres undefined) | 3.94 | 3.64 | 3.64 | 4.00 | 4.58 |  |  | 
CSc1ncnc2c1ncn2CCOCP(=O)(O)O | < 2.88 |  |  | < 2.88 | 3.79 |  |  | 
CC(C)OP(=O)(COCCn1c(Br)nc2c(N)nc(N)nc21)OC(C)C | < 3.96 | < 3.05 | < 3.05 | < 3.96 | 4.24 |  |  | 
Nc1nc(=O)ccn1CCOCP(=O)(O)O | 3.80 |  |  | < 3.40 | < 3.40 |  |  | 
Nc1cc(N)c2ncn(CCOCP(=O)(O)O)c2n1 | < 3.76 | 3.28 | 3.61 | < 3.76 | < 3.76 |  |  | 
CC(C)OP(=O)(COCCn1cnc2c(S)ncnc21)OC(C)C | < 3.88 | < 2.97 | < 2.97 | < 3.88 | < 3.88 |  |  | 
Nc1nnc(N)c2c1ncn2CCOCP(=O)(O)O | < 3.76 | < 3.16 | 2.98 | < 3.76 | < 3.76 |  |  | 
Nc1nc(Cl)c2ncn(CCOCP(=O)(O)O)c2n1 | 6.64 | 6.31 | 6.13 | 7.19 | 7.71 |  |  | 
Nc1cc2c(ncn2CCOCP(=O)(O)O)c(N)n1 | < 4.76 | 2.86 | 3.61 | < 4.76 | < 4.76 |  |  | 
CC(C)CCCCCOP(=O)(COCCn1cnc2c(N)ncnc21)OCCCCCC(C)C | 5.40 | < 5.19 | < 5.19 | 5.18 | 5.32 |  |  | 
CCOP(=O)(O)COCCn1cnc2c(N)nc(N)nc21 | 4.80 | 3.20 | 3.32 | 5.20 | 4.90 |  |  | 
CCOP(=O)(O)COCCn1cnc2c(O)nc(N)nc21 | 7.50 | 4.90 | 5.20 | 7.90 | 7.60 |  |  | 
Nc1cnn(CCOCP(=O)(O)O)c(=O)n1 | < 3.40 |  |  | < 3.40 | < 3.40 |  |  | 
CC(C)OP(=O)(COCCn1ncc(N)nc1=O)OC(C)C | 3.54 |  |  | 3.62 | < 3.52 |  |  | 
Nc1nc(N)c2nc(Br)n(CCOCP(=O)(O)O)c2n1 | 4.64 | 4.26 | 4.26 | 4.79 | 5.06 |  |  | 
CC(C)OP(=O)(COCCn1cnc2c(N)ncnc21)OC(C)C | 3.95 | < 2.95 | < 2.95 | 4.25 | 4.71 |  |  | 
Nc1nc(O)c2c(ncn2CCOCP(=O)(O)O)n1 | < 3.76 | < 3.16 | < 3.16 |  | 3.82 |  |  | 
Nc1nccc(OCCOCP(=O)(O)O)n1 | < 3.40 |  | < 3.10 | < 3.40 | < 3.40 |  |  | 
CC(C)OP(=O)(O)COCCn1cnc2c(N)nc(N)nc21 | < 3.82 | < 2.92 | < 2.92 | < 3.82 | 4.01 |  |  | 

SMILES | pEC50 [1] | pEC50 [2] | pEC50 [3] | pEC50 [4] | pEC50 [5] | pEC50 [6] | pEC50 (Thymidine kinase [7]) | pEC50 (Thymidine kinase [8])
Nc1cc2c(ncn2CCOCP(=O)(O)O)c(O)n1 |  | 4.62 | 5.16 | 5.49 | 5.59 | 5.75 | 5.26 | 
CC(C)OP(=O)(O)COCCn1cnc2c(O)nc(N)nc21 | 7.52 | 4.76 | 4.76 | 7.82 | 7.92 |  |  | 
CC(C)OP(=O)(COCCn1cnc2c(O)nc(N)nc21)OC(C)C | 4.43 | 3.19 | 3.19 | 4.08 | 4.27 |  |  | 
Nc1nc(S)c2c(ncn2CCOCP(=O)(O)O)n1 | 4.01 | < 3.49 | 4.18 | 4.18 | 3.92 |  |  | 
CC(C)CCCCCOP(=O)(COCCn1cnc2nc(N)nc(O)c21)OCCCCCC(C)C | 4.23 | < 4.51 | < 4.51 | 4.30 | 4.21 |  |  | 
Nc1nc(F)nc2c1ncn2CCOCP(=O)(O)O | 4.00 | 4.16 | 3.62 | 3.95 | 4.07 |  |  | 
CC(C)CCCCCOP(=O)(COCCn1cnc2c(O)nc(N)nc21)OCCCCCC(C)C | 5.09 | < 3.81 | < 3.81 | 4.46 |  |  |  | 4.67
Nc1ncnc2c1nc(Br)n2CCOCP(=O)(O)O | < 3.85 |  |  | < 3.85 | < 3.85 |  |  | 
Nc1ccnc2c1ncn2CCOCP(=O)(O)O | 3.13 | 3.13 | 3.26 | 2.96 | < 2.84 |  |  | 
O=P(O)(O)COCCn1cnc2c(S)ncnc21 | < 3.76 | < 2.86 | < 2.86 | < 3.76 |  |  |  | 
CCOP(=O)(O)COCCn1cnc2c(N)ncnc21 | 3.70 | 3.30 | 3.30 | 3.83 | 3.88 |  |  | 
CC(C)CCCCCOP(=O)(COCCn1cnc2nc(N)nc(Cl)c21)OCCCCCC(C)C | < 5.03 | < 4.52 | < 4.52 | < 5.03 | < 5.03 |  |  | 
CC(C)OP(=O)(COCCn1cnc2c(Cl)nc(N)nc21)OC(C)C | 4.59 |  |  | 4.64 | 4.48 |  |  | 
Nc1nc(O)c2nc(Br)n(CCOCP(=O)(O)O)c2n1 | 4.31 | < 2.97 | 3.89 | 4.12 | 4.97 |  |  | 
Cc1nc(N)nc2c1ncn2CCOCP(=O)(O)O | < 3.76 | 3.28 | 3.16 | < 3.76 | < 3.76 |  |  | 
CC(C)CCCCCOP(=O)(O)COCCn1cnc2c(O)nc(N)nc21 | 4.49 | 3.22 | 3.22 | 4.06 | 5.40 |  |  | 
Nc1ncnc2c1ccn2CCOCP(=O)(O)O | 4.13 | 2.96 | 3.26 |  | 3.74 |  |  | 
CC(C)CCCCCOP(=O)(COCCn1cnc2c(N)nc(N)nc21)OCCCCCC(C)C | 5.20 | < 4.51 | < 4.51 | < 4.41 | < 5.01 |  |  | 
CC(C)OP(=O)(COCCn1c(Br)nc2c(O)nc(N)nc21)OC(C)C | < 3.96 | < 3.05 | 3.28 | < 3.96 | < 3.96 |  |  | 
Nc1ccn(CCOCP(=O)(O)O)c(=O)n1 | 2.80 |  | 3.40 | 3.22 | 3.22 |  |  | 
Nc1nc(Cl)nc2c1ncn2CCOCP(=O)(O)O | 3.98 |  |  | 4.21 | 3.89 |  |  | 
CC(C)OP(=O)(COCCn1cnc2c(N)nc(Cl)nc21)OC(C)C | 5.03 |  |  |  | 5.90 |  |  | 
CC(C)CCCCCOP(=O)(COCCn1cnc2c(Cl)nc(N)nc21)OCCCCCC(C)C | < 5.43 | < 4.52 | < 4.52 | < 5.43 | < 5.43 |  |  | 
Nc1nccc2c1ncn2CCOCP(=O)(O)O | 3.44 |  |  | 3.59 | 3.74 |  |  | 
Nc1ccn(CCOCP(=O)(O)O)c(=O)c1 | 3.58 |  |  | 3.52 | < 3.40 |  |  | 
Nc1nc(N)c2ncn(CCOCP(=O)(O)O)c2n1 [PMEDAP] | 5.16 |  | 5.16 | 5.06 | 5.46 |  |  | 
